# Results pooled from the literature.
# Compare with care: the assays were run in different laboratories.
# Target: Cyclin-dependent kinase 9 (CDK9, Homo sapiens, UniProt P50750)
SMILES,observed,technique,concentration,remaining binding [%]
C[C@@H](c1ccc(-n2cnc3c(N)ncnc32)cc1)N1CCc2nn(C)c(Cc3ccccc3)c2C1=O,binding,competition with immobilised ligand,0.1 µM,85
CCC(=O)N[C@H]1CC[C@@H](C(=O)N(C)c2ccc(-c3nc4ccccc4o3)cc2)C1,cell-free assay,competition with immobilised ligand,1 µM,95
CN(c1nccc(-c2cnn3ncccc23)n1)C1CC1,binding,,1 µM,100
C[C@@H](c1cccc(C#N)c1)n1cc(Cl)cc(C(N)=O)c1=N,cell-free assay,competition with immobilised ligand,1 µM,91
c1cncc(-c2cccc(Nc3nccc(NC4CCCCC4)n3)c2)c1,binding,competition with immobilised ligand,10 µM,63
C[C@@H]1CN(c2ccc3ncc(-c4ccc5[nH]nc(C6CC6)c5c4)n3n2)C[C@H](C)O1,binding,competition with immobilised ligand,50 nM,79
O=C(c1ccc(Nc2ncc(Cl)c(-c3ccc(Cl)s3)n2)cc1)N1CCC(N2CCCC2)CC1,binding,competition with immobilised ligand,1 µM,68
O=C(NCC1CCOCC1)c1n[nH]cc1NC(=O)c1c(F)cccc1F,binding,competition with immobilised ligand,1 µM,83
CN(c1ccnc(CNc2nc(Nc3ccc4c(c3)CC(=O)N4)ncc2C(F)(F)F)n1)S(C)(=O)=O,cell-free assay,competition with immobilised ligand,1 µM,84
COc1cnc(Nc2cccc(S(N)(=O)=O)c2)nc1N1CCN(c2ccccc2)CC1,binding,competition with immobilised ligand,1 µM,100
CN(CCCC(F)(F)F)c1nccc(-c2cnn3ncccc23)n1,binding,,1 µM,100
CO[C@H]1CC[C@H](CNc2ccc(S(=O)(=O)NC(=O)c3ccc(N4CCN(CC5=C(c6ccc(Cl)cc6)CC(C)(C)CC5)CC4)cc3Oc3cnc4[nH]ccc4c3)cc2[N+](=O)[O-])CC1,cell-free assay,competition with immobilised ligand,1 µM,91
CC1CCCN1c1nccc(-c2cnn3ncccc23)n1 (centres unmarked),binding,,1 µM,100
CCN1CCN(Cc2ccc(C(=O)Nc3ccc(C)c(Oc4ccc5c(c4)CC(=O)N5)c3)cc2C(F)(F)F)CC1,binding,competition with immobilised ligand,1 µM,100
O=C(NCCCN1CCOCC1)c1ccc(Nc2nccc(-c3cc4ccccc4s3)n2)cc1,binding,competition with immobilised ligand,1 µM,52
CN(C)c1nccc(-c2cnc3ncccn23)n1,binding,,1 µM,100
COc1ccc2c(O[C@@H]3C[C@H]4C(=O)N[C@]5(C(=O)O)CC5/C=C\CCCCC[C@H](NC(=O)OC5CCCC5)C(=O)N4C3)cc(-c3csc(NC(=O)C(C)C)n3)nc2c1C (some centres unmarked),cell-free assay,competition with immobilised ligand,1 µM,83
CNC(=O)[C@@H]1CC[C@@H](n2c(-c3ccc4cnccc4c3)nc3ccc(C(=O)NCc4cccc(C(N)=O)c4)cc32)C1,binding,competition with immobilised ligand,1 µM,100
Cc1cnn2ncc(-c3ccnc(N(C)C)n3)c2c1,binding,,1 µM,91
NS(=O)(=O)c1cc(NC(=O)C2(c3ccccc3Cl)CC2)ccc1Oc1cccc(Cl)c1,cell-free assay,competition with immobilised ligand,1 µM,78
CC(C)(C)c1ccc(-c2nc(CBr)nn2-c2cccc(O)c2)cc1,cell-free assay,competition with immobilised ligand,10 µM,91
COc1ccc2c(c1)O[C@@H](c1ccc(OC)c(OC)c1)C[C@H]2NC(=O)C1(c2ccc3c(c2)OC(F)(F)O3)CC1,cell-free assay,competition with immobilised ligand,1 µM,89
O=C(NCCCN1CCOCC1)c1ccc(Nc2ncc(Cl)c(-c3ccc(Cl)s3)n2)cc1,binding,competition with immobilised ligand,1 µM,56
